Screening data as filed in PubChem.
A selection: hits, their analogues and other compounds. The true share with any hit is near 2.4%.
VIM-2 inh = inhibitors of Pseudomonas aeruginosa VIM-2 metallo-beta-lactamase. purified VIM-2, nitrocefin hydrolysis, epi-absorbance fluorescence. inhibition, % at 5.6 µM. hit rate 0.89% among 290,000;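 active = inhibition above the mean of all tested compounds plus 3 SD, cutoff set per screening run, cut at about 7.5% in these data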;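 also: red hydrolysis product quenches plate fluorescence so inhibitors raise well fluorescence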
HGIII-sPLA2 inh = Inhibits HGIII-sPLA2 liposome hydrolysis, primary screen; QFRET BODIPY PC-A2 liposome hydrolysis, fluorescence; AID 743126; Q9NZ20; inhibition, % at 12.2 µM; hit rate 0.56% among 370,000;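 active = inhibition above mean plus 3 SD of compounds lying within the high and low control bounds, cut at about 19% in these data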
PfM18AAP inh-1 = PfM18AAP enzyme inhibition; recombinant PfM18AAP, H-Glu-NHMec fluorogenic cleavage; inhibition, % at 7.35 µM; hit rate 1.2% among 290,000; AID 1822;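 active = inhibition above the campaign mean inhibition over all tested compounds plus 3 SD, cut at about 28% in these data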
IMP-1 inh = blocks Pseudomonas aeruginosa IMP-1 metallo-beta-lactamase. purified IMP-1, nitrocefin hydrolysis, epi-absorbance fluorescence. inhibition, % at 5.6 µM. hit rate 0.45% among 290,000;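 active = inhibition above the mean plus 3 SD of all compounds in the same screening run, cut at about 4.5% in these data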
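Test system: recombinant IMP-1 enzyme, purified / Medium: HEPES buffer pH 7.1 with ZnSO4 and Brij 35 / Doses: single dose, 5.6 µM / Times: 25 °C, 15 min preincubation, 25 min reaction / Detection: Epi-absorbance via hydrolysed-nitrocefin quenching of white-plate fluorescence, 480/530 nm, EDTA stop / Evaluation: percent inhibition from optical density relative to buffer-blank wells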
PfM18AAP inh-2 = confirmation of Plasmodium falciparum M18 aspartyl aminopeptidase inhibitors; recombinant PfM18AAP, H-Glu-NHMec fluorogenic cleavage; hit rate 28% among 2,400; shares compounds with PfM18AAP inh-1; inhibition, % at 7.35 µM;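 active = mean inhibition over replicate wells above the hit cutoff set for the earlier primary screen, cut at about 29% in these data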
CTSL1 counter = Cathepsin L (human) inhibition, confirmation. shares compounds with PfM18AAP inh-1. inhibition, % at 5.96 µM. 2,400 tested, under 10 active. purified cathepsin L1, Z-Leu-Arg-MCA fluorescence. AID 2178;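 active = average inhibition across replicates above the hit cutoff set in the earlier primary screen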
Target sequence (P07711 whole entry, looked up): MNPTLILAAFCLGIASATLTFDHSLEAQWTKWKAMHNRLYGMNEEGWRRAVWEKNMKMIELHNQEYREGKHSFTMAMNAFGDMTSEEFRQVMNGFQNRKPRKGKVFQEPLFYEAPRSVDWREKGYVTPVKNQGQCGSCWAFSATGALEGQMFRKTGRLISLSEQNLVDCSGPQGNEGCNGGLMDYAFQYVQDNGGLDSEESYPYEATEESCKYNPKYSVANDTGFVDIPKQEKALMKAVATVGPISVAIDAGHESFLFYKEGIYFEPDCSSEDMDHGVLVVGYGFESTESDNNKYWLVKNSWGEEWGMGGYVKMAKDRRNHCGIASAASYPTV
hGIII sPLA2 conf = human GIII-sPLA2 inhibition, confirmation; shares compounds with HGIII-sPLA2 inh; recombinant hGIII-sPLA2, BODIPY PC-A2 QFRET fluorescence; inhibition, % at 12.2 µM; hit rate 34% among 2,000;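 active = mean inhibition across triplicates above the hit cutoff set in the earlier primary screen, cut at about 19% in these data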
535nm interf = optically interferes with 535nm fluorescence in sPLA2 counter-screen | BODIPY FL product fluorescence interference, QFRET | inhibition, % at 12.2 µM | hit rate 8.5% among 2,000 | shares compounds with HGIII-sPLA2 inh;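 active = average inhibition above the solvent-only control mean plus 3 SD, cut at about 6% in these data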
535nm interf DR = counter-screen for HGIII-sPLA2 inhibitors: 535nm fluorescence interference, dose response; 240 tested, under 10 active; BODIPY FL product fluorescence interference, cell-free; AID 743455; IC50, µM; shares compounds with HGIII-sPLA2 inh;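 active = IC50 at or below 10 µM; inactive = IC50 above 10 µM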
A number is an active result; 0 = inactive; - = no result given.

SMILES	VIM-2 inh	HGIII-sPLA2 inh	PfM18AAP inh-1	IMP-1 inh	PfM18AAP inh-2	CTSL1 counter	others
CC(NC(=S)NC(=O)c1cccs1)c1ccccc1 (centres undefined)	-	0	-	-	-	-
O=C(Nc1ccc(F)cc1)OCc1cn(Cc2cccc(F)c2F)nn1	-	0	-	-	-	-
CCc1nnc(N/N=C/c2cc(C)c(C)cc2C)n1N	0	0	40	0	0	0
CC(=O)c1ccc(S(=O)(=O)N2CCC3(CC2)CC(=O)c2ccccc2O3)cc1	-	0	-	-	-	-
CCOc1ccc(NC(=O)CN(C)C(=O)Cc2ccc3c(c2)OCCO3)cc1OCC	-	0	-	-	-	-
CCc1ccccc1NC(=S)Nn1cnnc1	0	0	76	0	70	0
CC(C)C1Cc2[nH]c(=S)[nH]c(=O)c2C(c2ccc(F)cc2)O1 (centres undefined)	-	0	-	-	-	-
CC(C)(C)c1ccc(-c2csc(N3CCC(C(N)=O)CC3)n2)cc1	-	0	-	-	-	-
COC(=O)C1CCN(C2CN(Cc3ccc(F)cc3)S(=O)(=O)C2)CC1 (centres undefined)	-	0	-	-	-	-
CCc1ccccc1-c1cc(C(=O)OC)c2n(c1=O)CCC2	-	0	-	-	-	-
CCCCNC(=O)NNc1nc(Cl)cc(C)c1C#N	0	0	54	0	45	0
O=C(NCC1CCN(C(=O)C(=O)c2cc3ccccc3o2)CC1)c1ccc2c(c1)OCO2	-	0	-	-	-	-
O=C(CSc1nnc(NC(=O)c2ccc3c(c2)OCO3)s1)NCc1ccco1	0	0	0	0	-	-
S=C1NC(c2ccccc2)N2C(=S)NC(c3ccccc3)N12 (centres undefined)	0	0	38	0	0	0
Cc1cccc2sc(NNC(=O)c3ccc(S(=O)(=O)N4CCCC(C)C4)cc3)nc12 (centres undefined)	0	34	38	0	0	0	hGIII sPLA2 conf=38;535nm interf=0;535nm interf DR=0
O=C(NCC1CCN(C(=O)C(=O)c2cc3ccccc3o2)CC1)c1cc(C(F)(F)F)cc(C(F)(F)F)c1	-	0	-	-	-	-
CCC(=O)Nc1c(C(=O)Nc2cccc(OC)c2)oc2ccccc12	0	0	0	0	-	-
O=C(CN1CCN(c2ccc(O)cc2)CC1)Nc1ccc2c(c1)OCCO2	0	0	38	0	0	0
COc1cccc(NC(=O)C2CCCN2C(=O)Nc2cccc3c2OCO3)c1 (centres undefined)	-	0	-	-	-	-
Clc1ccc(-n2cccc2/C=N/n2cnnc2)cc1	0	0	40.7	0	0	0
CC(C)CC(N)c1csc(NC(=O)NCCc2ccccc2)n1 (centres undefined)	-	0	-	-	-	-
Cc1ccc(N2CCC3CC2c2cc(-c4ccc(C(F)(F)F)cc4)ccc23)cc1 (centres undefined)	-	0	-	-	-	-
Fc1ccc(C[n+]2csc3ccccc32)cc1	0	0	35.9	0	0	0
CCOC(=O)n1cnc2nc(N)nc(SC)c21	-	0	-	-	-	-
Cc1cc(NC(=O)CN2CCN(c3ccc(O)cc3)CC2)no1	0	0	35	0	0	0
SMILES	VIM-2 inh	HGIII-sPLA2 inh	PfM18AAP inh-1	IMP-1 inh	PfM18AAP inh-2	CTSL1 counter	others
Oc1ccc(/C=N/n2cc(-c3ccccc3)[nH]c2=S)cc1	0	0	61	0	41	0
NC(=O)NNc1ncc(C(F)(F)F)cc1Cl	0	0	45	0	36	0
c1ccc(CN2CCC3(CC2)Nc2ccccc2S3)cc1	0	0	34	0	0	0
Cn1nc(C(=O)NNC(=O)COc2ccccc2)c2ccccc2c1=O	0	0	44	0	32	0
CC(Oc1cc2oc(=O)c3c(c2cc1Cl)CCCC3)C(=O)NCc1cccnc1 (centres undefined)	0	0	0	0	-	-
O=C(CCCN1C(=O)/C(=C/c2ccccc2)SC1=S)NCCCn1ccnc1	0	0	0	0	-	-
C/C(=N\Nc1nc(C(=O)O)cs1)c1ccccc1	0	0	41.9	0	0	0
O=S1(=O)CC(N2CCN(Cc3ccccc3F)CC2)CN1Cc1cn(Cc2ccc(F)cc2)nn1 (centres undefined)	-	0	-	-	-	-
O=C(Nc1ccc(Br)cc1)Nn1cnnc1	0	0	73	0	56	0
Oc1ccc(/C=C/c2cc(O)cc(O)c2)cc1	0	0	59.0	0	58.5	0
CCN(CC)C(=O)CSc1nc2ccccc2c(=O)n1CC	0	0	0	0	-	-
CCc1nnc(NC(=O)c2ccc(S(=O)(=O)N3CCCC(C)C3)cc2)s1 (centres undefined)	0	0	0	0	-	-
COc1ccc(/C=N/Nc2nc(C(=O)O)cs2)cc1	0	0	33.8	0	0	0
CCN(CC)S(=O)(=O)c1cccc(-n2c(O)c(C=Nc3ccccc3C(=O)O)c3ccccc3c2=O)c1	0	0	0	0	-	-
Cc1cc(C)cc(Oc2nc(C(F)(F)F)nc3ccccc23)c1	0	0	0	0	-	-
COc1ccc(C2=C(c3ccc([N+](=O)[O-])cc3)C(=O)OC2)cc1	0	0	0	0	-	-
O=[N+]([O-])c1ccc(NNS(=O)(=O)c2cc(Cl)ccc2Cl)nc1	0	23	55	0	0	0	hGIII sPLA2 conf=48;535nm interf=72
Cc1cc(C)c2cc(CN(Cc3ccco3)C(=O)NCc3ccccc3)c(=O)[nH]c2c1	0	0	35	0	0	0
CCOc1ccccc1NC(=S)Nn1cnnc1	0	0	74	0	56	0
Cc1cc(/C=C2\Sc3ccccc3N2C)cc(C)[n+]1CC1CCCO1 (centres undefined)	0	0	50.3	0	0	0
O=S1(=O)C[C@@H](O)[C@@H](Nc2ccccc2)C1	0	0	0	0	-	-
CC1CCCC(NC(=O)CSC2=Nc3ccccc3C3CC=NN23)C1C (centres undefined)	-	0	-	-	-	-
CC(=O)c1c(C(C)=O)c(C)n(-c2ccc(N)c(C)c2)c1C	0	0	32	0	0	0
COC(=O)c1cc([N+](=O)[O-])c(-n2cncn2)c([N+](=O)[O-])c1	0	0	83	0	44	0
Cc1cc(NC(=O)CSc2nnc(-c3ccc(O)cc3)o2)no1	0	0	38	0	0	0
SMILES	VIM-2 inh	HGIII-sPLA2 inh	PfM18AAP inh-1	IMP-1 inh	PfM18AAP inh-2	CTSL1 counter	others
COC(=O)C1=C(C(=O)OC)[C@@]2([C@@H](Cc3ccc(C)cc3)Nc3ccccc3)C=C[C@@H]1O2	-	0	-	-	-	-
O=C1C=C(N2CCOCC2)c2ccccc2C1=O	0	0	0	0	-	-
COC(=O)c1sc(N2C(=O)C(=O)/C(=C(/O)c3ccccc3)C2c2ccco2)nc1C (centres undefined)	0	0	0	0	-	-
O=C(COc1ccccc1)N/N=C/c1ccc([N+](=O)[O-])o1	0	0	39	0	0	0
O=c1[nH]c2ccccc2n2c(=S)[nH]nc12	0	0	0	0	-	-
S=C(Nc1cccc(Cl)c1Cl)Nn1cnnc1	0	0	82	0	82	0
